Assay results taken from ChEMBL document CHEMBL1806466, “2-Amino-4-methyl-5-phenylethyl substituted-7-N-benzyl-pyrrolo[2,3-d]pyrimidines as novel antitumor antimitotic agents that also reverse tumor resistance” (Bioorg Med Chem, 2011).
The source made the active and inactive calls. The rule behind the calls is not given here.

Tests used:
[1] = Cytotoxic activity against drug-resistant […]-deficient human NCI/ADR cells expressing Pgp after 48 hrs by sulforhodamine B assay; assay type: functional, cell-based; conditions: NCI/ADR-RES
Outline: (§1)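 Cells plated at ~15% confluency and allowed 24 h to attach, then exposed to varying test concentrations for 48 h. Survival by SRB binding, reported as % decrease in binding versus ethanol solvent controls, mean of three wells. For NCI/ADR, exposure with 0 or 50 nM vinblastine; for MCF-7/VP, with 0 or 1 nM vincristine.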

MCF7 [2] = test: Resistance factor, ratio of IC50 for drug-resistant […] human NCI/ADR cells expressing Pgp in absence of vinblastin to IC50 for drug-sensitive human MCF7 cells in presence of 50 nM vinblastin; assay type: functional
MCF7 [3] = test: Cytotoxic activity against drug-sensitive Pgp-, MRP1-deficient human MCF7 cells after 48 hrs by sulforhodamine B assay; conditions: MCF7, 48 h
NCI/ADR = test: Reversal of Pgp-mediated multidrug resistance in human NCI/ADR cells assessed as enhancement of cytotoxicity of vinblastine after 48 hrs by sulforhodamine B assay; assay type: cell-based
Outline: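 NCI/ADR cells plated at ~15% confluency and allowed 24 h to attach. […] Survival by SRB binding, each value the mean of three wells, with ethanol solvent controls. Pgp Antagonism Score = % survival without vinblastine / % survival with vinblastine.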

[4] = molecular target: Multidrug resistance-associated protein 1 (Homo sapiens, UniProt P33527); test: Reversal of MRP1-mediated multidrug resistance in human MCF7/VP cells assessed as enhancement of cytotoxicity of vincristine after 48 hrs by sulforhodamine B assay; assay type: cell-based
Sequence of Multidrug resistance-associated protein 1 (P33527 whole entry): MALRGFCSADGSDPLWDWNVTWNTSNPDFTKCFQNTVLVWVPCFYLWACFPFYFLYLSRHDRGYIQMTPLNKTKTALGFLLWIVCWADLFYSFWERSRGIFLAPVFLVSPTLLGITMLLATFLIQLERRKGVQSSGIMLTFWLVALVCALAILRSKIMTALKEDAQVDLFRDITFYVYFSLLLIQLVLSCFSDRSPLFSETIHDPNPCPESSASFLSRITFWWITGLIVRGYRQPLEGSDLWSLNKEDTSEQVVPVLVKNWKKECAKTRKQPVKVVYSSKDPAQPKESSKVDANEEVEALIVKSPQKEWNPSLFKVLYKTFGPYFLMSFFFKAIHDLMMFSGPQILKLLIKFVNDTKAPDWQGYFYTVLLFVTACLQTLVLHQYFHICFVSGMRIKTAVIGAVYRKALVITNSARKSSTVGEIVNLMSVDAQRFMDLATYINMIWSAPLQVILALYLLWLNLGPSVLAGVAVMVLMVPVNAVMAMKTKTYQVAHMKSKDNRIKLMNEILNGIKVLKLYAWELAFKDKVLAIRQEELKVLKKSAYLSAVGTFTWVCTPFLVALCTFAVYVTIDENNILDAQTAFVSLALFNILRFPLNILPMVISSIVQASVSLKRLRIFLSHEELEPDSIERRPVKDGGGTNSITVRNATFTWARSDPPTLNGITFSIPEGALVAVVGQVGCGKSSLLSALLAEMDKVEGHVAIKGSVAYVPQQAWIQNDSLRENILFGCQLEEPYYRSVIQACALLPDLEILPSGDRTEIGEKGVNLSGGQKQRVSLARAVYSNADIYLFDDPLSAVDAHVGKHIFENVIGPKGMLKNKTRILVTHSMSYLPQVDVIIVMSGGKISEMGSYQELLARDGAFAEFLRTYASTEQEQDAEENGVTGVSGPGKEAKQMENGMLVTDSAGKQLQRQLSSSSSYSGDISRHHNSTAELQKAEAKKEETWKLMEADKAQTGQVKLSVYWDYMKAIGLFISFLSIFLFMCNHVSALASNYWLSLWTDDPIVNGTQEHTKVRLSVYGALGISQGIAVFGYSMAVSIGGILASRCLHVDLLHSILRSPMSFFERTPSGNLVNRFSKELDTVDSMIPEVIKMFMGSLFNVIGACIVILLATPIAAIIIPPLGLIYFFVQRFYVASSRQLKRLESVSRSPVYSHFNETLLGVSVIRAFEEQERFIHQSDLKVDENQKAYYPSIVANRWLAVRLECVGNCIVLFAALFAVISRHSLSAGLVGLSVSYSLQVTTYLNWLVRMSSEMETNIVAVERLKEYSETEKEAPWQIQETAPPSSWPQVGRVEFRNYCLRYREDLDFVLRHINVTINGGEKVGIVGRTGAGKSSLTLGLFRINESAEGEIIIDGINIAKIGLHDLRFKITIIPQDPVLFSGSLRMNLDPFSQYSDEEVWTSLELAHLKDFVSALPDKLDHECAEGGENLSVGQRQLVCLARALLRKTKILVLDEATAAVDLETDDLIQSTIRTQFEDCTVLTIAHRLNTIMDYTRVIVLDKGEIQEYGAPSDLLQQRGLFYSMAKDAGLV
Outline: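 MCF-7/VP cells plated at ~15% confluency and allowed 24 h to attach. […] Survival by SRB binding. MRP1 Antagonism Score = % survival without vincristine / % survival with vincristine.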

[5] = Cytotoxic activity against Pgp-deficient human MCF7/VP cells expressing MRP1 after 48 hrs by sulforhodamine B assay; assay type: functional, cell-based; outline: as §1
Bos taurus = species on record: Bos taurus; test: Effect on bovine brain microtubule depolymerization assessed as decrease in absorbance at wavelength 340 nm after 15 mins
Outline: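 Bovine brain tubulin purified by three assembly/disassembly cycles followed by ion exchange. Tubulin at 2.5 mg/mL […] in 1 M glutamate, pH 6.6, with 4% DMSO, preincubated with compound at 0 °C for 15 min. 0.5 mM GTP then added and samples warmed to 37 °C. A340 monitored about 60 min.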

MCF7 [6] = test: Resistance factor, ratio of IC50 for Pgp-deficient human MCF7/VP cells expressing MRP1 in absence of vincristine to IC50 for drug sensitive human MCF7 cells in presence of 1 nM vincristine

| Structure (SMILES) | Activity (Bos taurus) | IC50 [1] [µM] | Ratio IC50 (MCF7 [2]) | IC50 (MCF7 [3]) [µM] | Activity (NCI/ADR) | Activity [4] | IC50 [5] [µM] | Ratio IC50 (MCF7 [6]) |
| --- | --- | --- | --- | --- | --- | --- | --- | --- |
| COc1ccc(CCc2cn(Cc3ccccc3)c3nc(N)nc(C)c23)c(OC)c1OC | Active | 11 | 0.61 | 18 | inactive | Active | 20 | 1.11 |
| Cc1nc(N)nc2c1c(CCc1ccccc1Cl)cn2Cc1ccccc1 | inactive | 11 | 0.55 | 20 | inactive | Not Active | 15 | 0.75 |
| COc1ccccc1CCc1cn(Cc2ccccc2)c2nc(N)nc(C)c12 |  | 2.7 | 1.17 |  | Active | Not Active | 2.6 | 1.13 |
| COc1ccc(CCc2cn(Cc3ccccc3)c3nc(N)nc(C)c23)cc1OC | inactive | 5 | 0.29 | 17 | inactive | Not Active | 7 | 0.41 |
| COc1cc(CCc2cn(Cc3ccccc3)c3nc(N)nc(C)c23)c(OC)c(OC)c1 | inactive | 33 | 0.66 | 50 | Active | Active | 63 | 1.26 |
| COc1ccc(CCc2cn(Cc3ccccc3)c3nc(N)nc(C)c23)c(OC)c1 | inactive | 6 | 0.35 | 17 | Active | Not Active | 12 | 0.71 |
| COc1cccc(OC)c1CCc1cn(Cc2ccccc2)c2nc(N)nc(C)c12 | Active | 12 | 0.54 | 22 | Active | Not Active | 20 | 0.91 |
| COc1cc(CCc2cn(Cc3ccccc3)c3nc(N)nc(C)c23)cc(OC)c1OC | Active | 0.25 | 0.83 |  | inactive | Not Active | 0.25 | 0.83 |

Further lines, with some results ahead:

| Activity (Bos taurus) | Structure (SMILES) | IC50 [1] [µM] | Ratio IC50 (MCF7 [2]) | IC50 (MCF7 [3]) [µM] | Activity (NCI/ADR) | Activity [4] | IC50 [5] [µM] | Ratio IC50 (MCF7 [6]) |
| --- | --- | --- | --- | --- | --- | --- | --- | --- |
| inactive | COc1cc(OC)c(OC)cc1CCc1cn(Cc2ccccc2)c2nc(N)nc(C)c12 | 10 | 0.66 | 15 | inactive | Not Active | 15 | 1 |
| inactive | COc1cc(CCc2cn(Cc3ccccc3)c3nc(N)nc(C)c23)cc(OC)c1 | 12 | 0.48 | 25 | inactive | Active | 17 | 0.68 |
| inactive | CC(=O)O[C@H]1C(=O)[C@@]2(C)[C@H]([C@H](OC(=O)c3ccccc3)[C@]3(O)C[C@H](OC(=O)[C@H](O)[C@@H](NC(=O)c4ccccc4)c4ccccc4)C(C)=C1C3(C)C)[C@]1(OC(C)=O)CO[C@@H]1C[C@@H]2O [PACLITAXEL] | 2.7 | 1080 |  |  |  | 0.0028 | 1.1 |
| Active | CC[C@]1(O)C[C@H]2CN(CCc3c([nH]c4ccccc34)[C@@](C(=O)OC)(c3cc4c(cc3OC)N(C=O)[C@H]3[C@@](O)(C(=O)OC)[C@H](OC(C)=O)[C@]5(CC)C=CCN6CC[C@]43[C@@H]65)C2)C1 [VINCRISTINE] | 100 | 167 |  |  |  | 0.0093 | 15.5 |
| Active | CC[C@]1(O)C[C@@H]2CN(CCc3c([nH]c4ccccc34)[C@@](C(=O)OC)(c3cc4c(cc3OC)N(C)[C@H]3[C@@](O)(C(=O)OC)[C@H](OC(C)=O)[C@]5(CC)C=CCN6CC[C@]43[C@@H]65)C2)C1 [VINBLASTINE] | > 375 | >134 |  |  |  | 0.003 | 1.1 |
